A word on the inhibition: it is the percentage by which the read-out fell short of the control. For orientation: IC50 means the concentration that inhibits the measured activity by half.

Molecules are shown by their SMILES. Calls of active or inactive are those of the source. The rule behind the calls is not given here.

Experimental findings from ChEMBL document CHEMBL3286213, “Exploration of the dihydropyrimidine scaffold for the development of new potential anti-inflammatory agents blocking prostaglandin E₂ synthase-1 enzyme (mPGES-1)” (Eur J Med Chem, 2014) are described below.

Data set [1] is described as follows: Retention time of the compound by RP-HPLC analysis. In kind it is physicochemical. A digest of the protocol:
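RP-HPLC with eluent A 0.1% TFA in water and eluent B 0.1% TFA in CH3CN, detection at 280 nm.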

The target in data set [2] is T1, Prostaglandin E synthase (Homo sapiens) (UniProt O14684).
T1 sequence (whole entry): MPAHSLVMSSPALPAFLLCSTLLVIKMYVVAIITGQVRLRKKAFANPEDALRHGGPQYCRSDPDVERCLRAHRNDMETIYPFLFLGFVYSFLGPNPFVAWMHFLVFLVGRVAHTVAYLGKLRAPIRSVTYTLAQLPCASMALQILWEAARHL
The data set is described as follows: Inhibition of mPGES-1 in interleukin-1 beta-stimulated human A549 cell microsomes assessed as reduction in PGE2 production using PGH2 as substrate at <10 uM treated for 15 mins prior to substrate addition measured after 1 min by RP-HPLC analysis. The gist of the method: (§1)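 Diluted in 0.1 M potassium phosphate pH 7.4 with 2.5 mM GSH. Compound or vehicle 15 min at 4 °C, then PGH2 added, 1 min. Stopped with FeCl2/citric acid plus 11β-PGE2 internal standard. PGE2 by SPE and RP-HPLC. Mean ± SE.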

The target of data set [3] is T2, Prostaglandin E synthase (Homo sapiens, UniProt O14684).
T2 sequence (O14684 whole entry): T1 sequence (whole entry)
In words: Inhibition of mPGES-1 in interleukin-1 beta-stimulated human A549 cell microsomes assessed as reduction in PGE2 production using PGH2 as substrate treated for 15 mins prior to substrate addition measured after 1 min by RP-HPLC analysis. The gist of the method: as §1

Data set [4] addresses T1, Prostaglandin E synthase (Homo sapiens). The data set is described as follows: Inhibition of mPGES-1 in interleukin-1 beta-stimulated human A549 cell microsomes assessed as reduction in PGE2 production using PGH2 as substrate at 10 uM treated for 15 mins prior to substrate addition measured after 1 min by RP-HPLC analysis. The gist of the method: as §1

As to `CCOC(=O)C1=C(C)N(C)C(=O)NC1c1ccc(-c2cccc(C(F)(F)F)c2)o1` (configuration not stated), in data set [1], the Retention_time was determined as 26.7 min. Also, in data set [2], the inhibition result is “inactive”.
With `CCOC(=O)C1=C(C(=O)c2ccc(OC)cc2)C(c2cccc(C=O)c2)NC(=O)N1` (configuration not stated), the Retention_time in data set [1] was 24.7 min. Also, the inhibition entry in data set [2] is “inactive”.
Consider `CCOC(=O)C1=C(C(=O)c2ccc(OC)cc2)[C@H](c2ccc(-c3cccc(C(F)(F)F)c3)o2)NC(=O)N1C`, for which the Retention_time in data set [1] was found to be 30.3 min. Further, the IC50 in data set [3] worked out at 7.56 µM.
For `CCOC(=O)C1=C(C(=O)c2ccc(OC)cc2)C(c2ccc(-c3cccc(C(F)(F)F)c3)o2)NC(=S)N1` (configuration not stated), in data set [1], the Retention_time turned out to be 32.3 min. The IC50 in data set [3] was greater than 30 µM. Moreover, in data set [4], the inhibition was 37%.
`CCOC(=O)C1=C(C(=O)c2ccc(OC)cc2)[C@H](c2cccc(-c3ccc(C#N)cc3)n2)NC(=O)N1`: the Retention_time in data set [1] was found to be 20.8 min. In addition, in data set [2], the inhibition entry was “inactive”.
`CCOC(=O)C1=C(C(=O)c2ccc(OC)cc2)C(c2cccc(OCC)c2)NC(=O)N1` (configuration not stated): in data set [1], the Retention_time was 22.9 min. Further, the inhibition entry in data set [2] was “inactive”.
As for `CCOC(=O)C1=C(C(=O)c2ccc(OC)cc2)[C@H](c2coc3c(Br)cc(Br)cc3c2=O)NC(=O)N1`, the Retention_time in data set [1] is 26.4 min. The inhibition entry in data set [2] is “inactive”.
In data set [1], `CCOC(=O)C1=C(C(=O)c2ccc(OC)cc2)[C@H](c2ccc(-c3cccc(C(F)(F)F)c3)o2)NC(=O)N1` came in with a Retention_time of 34.2 min. Moreover, in data set [3], the IC50 worked out at 4.16 µM.
